The list is not random: actives were taken first. Their share in the collection is about 2.9%.
ADAM17 inh – ADAM17 inhibitors, primary screen, biochemical, QFRET; AID 720648, 2013; Disintegrin and metalloproteinase domain-containing protein 17 (Homo sapiens), P78536; actives 0.83% (n = 370,000); recombinant ADAM17, EDANS/DABCYL FRET peptide cleavage; inhibition, % at 6.95 µM;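 active = inhibition above the mean of compounds lying between control limits plus 3 SD, set per campaign, cut at about 8.5% in these data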;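 also: 0% = DMSO-only wells as the low control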
Target sequence (P78536 215-824 limits assumed): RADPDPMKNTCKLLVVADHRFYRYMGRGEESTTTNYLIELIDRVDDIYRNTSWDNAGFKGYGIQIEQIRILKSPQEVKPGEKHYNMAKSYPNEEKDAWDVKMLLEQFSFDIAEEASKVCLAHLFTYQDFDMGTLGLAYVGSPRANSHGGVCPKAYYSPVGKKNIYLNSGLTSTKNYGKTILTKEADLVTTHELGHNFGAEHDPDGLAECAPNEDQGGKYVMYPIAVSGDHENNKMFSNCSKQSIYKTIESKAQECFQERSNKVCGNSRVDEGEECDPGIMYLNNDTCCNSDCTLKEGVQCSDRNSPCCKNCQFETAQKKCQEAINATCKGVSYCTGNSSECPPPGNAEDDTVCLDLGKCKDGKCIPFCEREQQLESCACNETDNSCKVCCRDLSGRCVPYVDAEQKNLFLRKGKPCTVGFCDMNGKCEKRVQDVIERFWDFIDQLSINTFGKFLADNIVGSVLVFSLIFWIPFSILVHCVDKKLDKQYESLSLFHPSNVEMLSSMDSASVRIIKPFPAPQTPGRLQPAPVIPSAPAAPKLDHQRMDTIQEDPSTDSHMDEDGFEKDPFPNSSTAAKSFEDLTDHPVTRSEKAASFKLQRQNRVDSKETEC
CendR NRP1 mod – modulators of CendR peptide binding to NRP-1, primary screen, biochemical, fluorescence polarization, uHTS. FAM-RPARPAR peptide binding to NRP-1. inhibition, % at 25 µM. actives 0.85% (n = 360,000). AID 602438, 2012;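 active = inhibition or corrected inhibition above about 18%, plus a signal ratio from 0.5 to 1.5, limit read from the data, passing the limit was not always enough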
Arrestin-AP2 inh – inhibitors of beta-arrestin/AP2 binding, primary screen, biochemical, GPCR trafficking, flow cytometry | beta-arrestin 1 C-terminal peptide binding to AP2 beta2-adaptin appendage (human) | FITC-arrestin peptide / GST-AP2 beads; AP2 beta2 appendage carries R879A mutation | inhibition, % at 10 µM | actives 0.31% (n = 340,000) | AID 504490, 2011;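 active = inhibition above a set limit, near 3 SD of compounds lacking own fluorescence, cut at about 54% in these data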;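 also: plate controls were DMSO wells for no effect and 5 µM unlabelled arrestin peptide for full effect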
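System: GST-tagged AP2 beta2-adaptin appendage (R879A) on 4 µm glutathione beads / Reagent: FITC-arrestin peptide, 50 nM / Detection: HyperCyt-sampled flow cytometry, FL1 channel, ex 488/em 535 nm / Timing: 12 min plus 1 h, RT / Buffer or medium: PBS plus Tween 20 (0.05%) and BSA (0.1%)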
CaV13 ICDI inh – Disruptors of the CACNA1D IQ motif to Ca2+-dependent inactivation inhibitor domain association, primary screening, Förster resonance energy transfer in intact living …. HEK cells, CFP/YFP FRET ICDI-IQ, plate reader, 10 min; percent FRET-ratio fall versus neutral wells. inhibition, % at 12.3 µM. actives 0.098% (n = 340,000);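 active = mean replicate inhibition of at least 30% and at least 1% of replicates passing that level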;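 also: 0% = median of the neutral control wells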
ADAM10 inh – human ADAM10 inhibitors, primary screen, biochemical, QFRET, HTS; Disintegrin and metalloproteinase domain-containing protein 10 (Homo sapiens), O14672; recombinant ADAM10, EDANS/DABCYL FRET peptide cleavage, 3 h; inhibition, % at 7 µM; actives 0.62% (n = 370,000); AID 720582, 2013;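 active = inhibition above a per-campaign cutoff equal to the mean of compounds falling between control-based bounds plus 3 SD, cut at about 20% in these data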;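 also: 0% = DMSO wells while the 100% control is not disclosed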
FAS TE block – FAS thioesterase domain inhibitors, primary screen, biochemical, fluorescence intensity, uHTS; Fatty acid synthase (Homo sapiens), P49327; recombinant FAS-TE, OMFH fluorogenic substrate, fluorescence endpoint; inhibition, % at 15 µM; actives 0.67% (n = 360,000); AID 602261, 2012;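 active = compounds whose normalised, plate-corrected inhibition of enzyme fluorescence in the single-dose primary screen is 50% or more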;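 also: 0% = DMSO with enzyme and 100% = substrate without enzyme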
Arr AP2 CP1 – inhibitors of arrestin peptide binding to AP2, confirmation, biochemical, cherry pick 1, flow cytometry beads; shares compounds with Arrestin-AP2 inh; GST-AP2 beads, FITC arrestin peptide binding; GST-fused beta2-adaptin appendage, R879A mutant; actives 2% (n = 1,300); inhibition, % at 10 µM;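 active = inhibition above a set limit, roughly 3 SD of non-fluorescent compound noise, cut at about 38% in these data; inactive = inhibition at or below that limit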;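 also: loss of bead fluorescence from 50 nM FITC arrestin peptide bound to appendage; 0% = negative control wells and 100% = excess unlabelled arrestin peptide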
GST-FITC bead – GST-fluorescein capture on glutathione beads, confirmation, artefact control for arrestin-AP2 inhibitor project, biochemical, cherry pick 1, flow cytometry. inhibition, % at 10 µM. GST-fluorescein binding to GSH beads, fluorescence, counter-screen. shares compounds with Arrestin-AP2 inh. AID 588338, 2011. actives 2% (n = 1,300);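 active = inhibition above 50%, about 3 SD of the inhibition seen with non-fluorescent compounds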;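 also: fluorescein maleimide labelled GST captured on 4 micron glutathione beads; higher means more loss of bead fluorescence from quenching or blocked binding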
Starred values were filed as active, the others as inactive; i = inactive; · = not tested or not shown.

SMILES	ADAM17 inh	CendR NRP1 mod	Arrestin-AP2 inh	CaV13 ICDI inh	ADAM10 inh	FAS TE block	Arr AP2 CP1	GST-FITC bead
Cc1ccc(C)n1-c1ccc(-c2nnco2)cc1	·	-6	-3	·	·	-4	·	·
CCn1c(=O)n(CC)c2cc(N3CCCC3)c(NC(=O)c3ccccc3F)cc21	-7	6	7	-6	-12	1	-2	-8
CCn1nc(NS(=O)(=O)c2ccccc2)c2cc3ccc(C)cc3nc21	-4	2	4	-8	-5	-4	·	·
CCOC(=O)c1sc2ncn(CC(=O)Nc3cc(C)on3)c(=O)c2c1C	-5	-42	63*	-5	-20	-1	12	-2
Clc1cccc(-c2nc3ccc(Cl)cn3c2Cc2ccsc2)c1	·	-26	·	·	·	1	·	·
O=C(COC(=O)c1ccc(F)cc1Cl)NC1CCCCCCC1	-2	4	2	-6	3	14	·	·
CC1CN(C(=O)COc2ccc3ccccc3c2Br)CC(C)O1 (stereo not given)	2	2	67*	-5	0	5	1	-13
CCN(CC(=O)Nc1ccc(NC(C)=O)cc1)C(=O)CCCSc1nc2ccccc2[nH]1	5	11	66*	-2	9	-4	-16	1
COc1ccc2cc(-c3cc(C(=O)OCC(=O)NC4CCS(=O)(=O)C4)c4ccccc4n3)ccc2c1 (stereo not given)	-23	-11	106*	-23	-82	-6	60*	188*
COc1ccc(/C=N/Nc2ccc([N+](=O)[O-])cc2S(=O)(=O)N2CCN(C)CC2)cc1	-2	-98	102*	-6	-3	-26	18	-4
Cc1ccccc1CNC(=O)C1CCC(CNS(=O)(=O)c2cccc3cccnc23)CC1 (stereo not given)	1	·	·	·	0	·	·	·
O=C(CSc1nc(-c2ccccc2Cl)ns1)c1ccc(Cl)cc1	1	5	30	-19	3	24	·	·
CC(=O)c1ccc(S(=O)(=O)NCC2CCN(C(=O)C(=O)c3cc4ccccc4o3)CC2)cc1	2	·	·	-9	3	·	·	·
Cc1cc2nc(/C(C#N)=C\c3ccc(-c4ccccc4C(=O)O)o3)[nH]c2cc1C	-5	27	54*	-59	-11	-20	6	15
CC(/C=C\C=C\c1ccccc1)=N\NC(=O)c1cncc(Br)c1	6	-18	92*	-6	1	1	5	8
COc1ccccc1NS(=O)(=O)c1cc(NC(=O)c2sc3cc(Cl)ccc3c2Cl)ccc1C	4	3	105*	-4	11	37	3	4
CCOC(=O)c1cc2c(nc1NC(=S)NCc1ccccc1)CCCC2	-1	2	103*	-9	-11	18	-6	-2
COc1ccc(-n2nc(N)c(C(N)=O)n2)cc1	i	10	55*	-4	i	-3	8	3
Cc1c(NC(=O)c2ccc(S(=O)(=O)Nc3ccccc3F)cc2)c(=O)n(-c2ccccc2)n1C	-3	12	3	-6	-14	-6	·	·
COc1ccc(N2CCCC2)c(NC(=O)c2ccc(Br)o2)c1	-6	61*	64*	-3	-18	7	19	-6
CC(=O)c1c(OC(=O)c2ccco2)c2ccccc2n1C	0	-6	63*	-3	3	5	-2	6
O=C(NCc1ccccc1)C1CCCN(C(=O)NCc2ccccc2)C1 (stereo not given)	-1	12	-9	-3	4	-6	·	·
CCCCSc1ncnc2[nH]ncc12	-4	-11	64*	-3	0	-8	16	-5
Cc1cccc(C)c1NC(=O)C1(C)CN(S(C)(=O)=O)CC(=O)N1CCCN1CCOCC1 (stereo not given)	2	-3	·	-7	-22	·	·	·
O=C(NCCN1CCOCC1)C1CCC(=O)N1Cc1ccc(F)cc1 (stereo not given)	-4	-3	-2	-8	-9	-7	-5	1
SMILES	ADAM17 inh	CendR NRP1 mod	Arrestin-AP2 inh	CaV13 ICDI inh	ADAM10 inh	FAS TE block	Arr AP2 CP1	GST-FITC bead
COCCSc1nnc(NS(=O)(=O)c2ccc(C)cc2)s1	1	4	59*	-3	8	-2	3	-2
COc1ccc(Br)cc1CNC(=O)CCNC(=O)Cn1ccc2ccccc2c1=O	-4	-7	57*	-3	1	0	1	0
C[C@H](CO)N1C[C@H](C)[C@@H](CN(C)S(=O)(=O)c2cccs2)Oc2c(NS(=O)(=O)c3cn(C)cn3)cccc2C1=O	0	8	-1	-6	0	-9	·	·
O=C(Nc1cc(Cl)ccc1-n1cncn1)c1ccccc1OC(F)F	-4	-3	68*	-7	-4	-2	6	-6
CC(C)CN(C(=O)c1ccc(S(=O)(=O)N2CCCC2)cc1)C1CCS(=O)(=O)C1 (stereo not given)	-2	11	55*	-2	-7	-9	8	-8
O=C(NCCN1CCOCC1)c1ccc2c(c1)N(Cc1ccccc1)C(=O)c1ccccc1S2	2	4	62*	-5	1	-3	2	1
CC(C)c1ccccc1OCC(=O)NCC(c1cccs1)N1CCOCC1 (stereo not given)	1	2	1	·	2	8	·	·
CC(=O)C[C@H](O)CC(=O)[C@H]1OC(=O)CC/C=C\Cc2ccccc21	-4	14	-6	-4	3	-7	·	·
CCOC(=O)C1CCN(c2cc3c(cc2NC(=O)c2ccc(OC)c(OC)c2)n(C)c(=O)n3C)CC1	-8	5	28	-6	-25	12	6	-8
O=C1NC(Cc2ccccc2)C(=O)N1Cc1ccccc1 (stereo not given)	-3	-2	30	-5	-6	-8	·	·
Cc1ccc(-c2nn(-c3ccccc3)cc2C(=O)N2CCN(c3ccccn3)CC2)cc1	3	9	57*	-6	2	19	13	-5
CN(C)C(CNC(=O)CCNS(=O)(=O)c1ccccc1C(F)(F)F)c1ccccc1 (stereo not given)	3	-7	58*	-5	-11	-6	10	-4
COc1ccc(NC(=O)CCCC(=O)c2ccccc2)cc1OC	-3	16	61*	-22	-17	-4	-7	-7
Cc1ccc2cc(CN(CCCN3CCOCC3)C(=O)NC3CCCCC3)c(=O)[nH]c2c1C	-7	12	-4	-6	-46	24	1	-10

Screens as filed in PubChem.
